Key:
[1] = test system: B16; experiment: Inhibition of murine B16 melanoma cell proliferation measured by the MTT assay; assay type: functional, cell-based; conditions: Mus musculus
Method in brief: (§1)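 Murine L1210 leukemia and B16 melanoma cells were grown in RPMI 1640 with 10% fetal calf serum, 2 mM L-glutamine, penicillin/streptomycin and 10 mM HEPES (pH 7.4). Cells were exposed to nine serial drug dilutions in triplicate for about four doubling times (L1210 48 h, B16 96 h), then read by microculture tetrazolium (MTT) assay. IC50 is the concentration halving optical density versus untreated controls, averaged over ≥2 independent experiments.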

[2] = test system: L1210; experiment: Inhibition of murine L1210 leukemia cell proliferation measured by the MTT assay; assay type: functional, cell-based; conditions: Mus musculus; method in brief: as §1
[3] = test system: Mus musculus; experiment: Long-term survivors among 6 mice infected with P388 leukemia, scored on day 90 at 20 mg/kg dose; assay type: functional
[4] = test system: Mus musculus; experiment: Long-term survivors among 6 mice infected with P388 leukemia, scored on day 60 at 160 mg/kg dose on day 1; assay type: functional
Method in brief: (§2)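 B6D2F1 mice in groups of 6–7 were inoculated ip on day 0 with 10^6 P388 cells. Dihydrochloride salts were dissolved in water and given iv on day 1 or on days 1, 5 and 9. Doses ranged from a low nontoxic dose to a toxic one. Long-term survivors were counted at day 60.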

[5] = test system: Mus musculus; experiment: Long-term survivors among 6 mice infected with P388 leukemia, scored on day 60 at 160 mg/kg dose on day 1, 5, 9; assay type: functional; method in brief: as §2
[6] = test system: Mus musculus; experiment: Percent median survival time of mice intraperitoneally injected with P388 leukemia was determined from tested at 160 mg/kg at day1 dose to that of control; assay type: functional
Method in brief: (§3)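 P388 leukemia in B6D2F1 mice (groups of 6–7), 10^6 cells inoculated ip on day 0. Dihydrochloride salts were dissolved in water and given iv on day 1 or on days 1, 5, 9. Three doses were tested, then five if active. %T/C = median survival treated/control × 100, reported at the optimal dose (no toxic death, weight loss <20%), from one or two representative experiments.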

[7] = test system: Mus musculus; experiment: Percent median survival time of mice intraperitoneally injected with P388 leukemia was determined from tested at 160 mg/kg at day1,5,9 dose to that of control; assay type: functional; conditions: route intraperitoneal; method in brief: as §3
[8] = test system: Mus musculus; experiment: Percent median survival time of mice injected with B16 melanoma, at a intraperitoneal compound dose of 20 mg/kg
[9] = test system: Mus musculus; experiment: Long-term survivors among 12 mice infected with P388 leukemia, scored on day 60 at 240-320 mg/kg dose on day 1; assay type: functional; method in brief: as §2
[10] = test system: Mus musculus; experiment: Percent median survival time of mice injected with P388 leukemia, at a subcutaneous compound dose of 240-320 mg/kg; assay type: functional
[11] = test system: Mus musculus; experiment: Long-term survivors among 12 mice infected with B16 melanoma, scored on day 90 at 10 mg/kg dose on days 1-9
[12] = test system: Mus musculus; experiment: Percent median survival time of mice injected with B16 melanoma, at a intraperitoneal compound dose of 10 mg/kg
[13] = test system: Mus musculus; experiment: Percent median survival time of mice injected with P388 leukemia, at a intravenous compound dose of 80-160 mg/kg
[14] = test system: Mus musculus; experiment: Long-term survivors among 12 mice infected with P388 leukemia, scored on day 60 at 20 mg/kg dose on day 1, 5, 9; assay type: functional; method in brief: as §2
[15] = test system: Mus musculus; experiment: Long-term survivors among 12 mice infected with P388 leukemia, scored on day 60 at 40 mg/kg dose on day 1; assay type: functional; method in brief: as §2
[16] = test system: Mus musculus; experiment: Percent median survival time of mice injected with P388 leukemia, at dose of 20 mg/kg on day 1, 5, 9; assay type: functional; method in brief: as §3
[17] = test system: Mus musculus; experiment: Percent median survival time of mice injected with P388 leukemia, at dose of 40 mg/kg on day 1; assay type: functional; method in brief: as §3
[18] = test system: Mus musculus; experiment: Long-term survivors among 21 mice infected with B16 melanoma, scored on day 90 at 5 mg/kg dose
[19] = test system: Mus musculus; experiment: Percent median survival time of mice injected with B16 melanoma, at a intraperitoneal compound dose of 5 mg/kg
[20] = test system: Mus musculus; experiment: Long-term survivors among 14 mice infected with P388 leukemia, scored on day 60 at 320 mg/kg dose on day 1; assay type: functional; method in brief: as §2
[21] = test system: Mus musculus; experiment: Percent median survival time of mice injected with P388 leukemia, at a subcutaneous compound dose of 160 mg/kg; assay type: functional
[22] = organism: Mus musculus; experiment: Long-term survivors among 14 mice infected with B16 melanoma, scored on day 90 at optimal dose on days 1-9
[23] = test system: Mus musculus; experiment: Percent median survival time of mice injected with P388 leukemia, at a intravenous compound dose of 320 mg/kg
[24] = test system: Mus musculus; experiment: Percent median survival time of mice injected with B16 melanoma, at a intraperitoneal compound dose of 20-40 mg/kg
[25] = test system: Mus musculus; experiment: Long-term survivors among 7 mice infected with B16 melanoma, scored on day 90 at 40 mg/kg dose on day 1; assay type: functional
[26] = test system: Mus musculus; experiment: Long-term survivors among 7 mice infected with P388 leukemia, scored on day 60 at 40 mg/kg dose on day 1; assay type: functional
Method in brief: (§4)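 B6D2F1 mice in groups of 6–7 received 10^6 P388 cells ip on day 0. Dihydrochloride salts dissolved in water were injected iv on day 1 or on days 1, 5 and 9, at three doses and then five. Read-outs were % T/C (median survival treated/control × 100) and long-term survivors on day 60, both at the optimal dose (no toxic death, weight loss <20%).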

[27] = test system: Mus musculus; experiment: Percent median survival time of mice injected with P388 leukemia, at a subcutaneous compound dose of 20 mg/kg; assay type: functional
[28] = test system: Mus musculus; experiment: Percent median survival time of mice injected with P388 leukemia, at a intravenous compound dose of 40 mg/kg
[29] = test system: Mus musculus; experiment: Percent median survival time of mice injected with B16 melanoma, at a intraperitoneal compound dose of 1.25 mg/kg
[30] = test system: Mus musculus; experiment: Long-term survivors among 7 mice infected with B16 melanoma, scored on day 90 at 240 mg/kg dose on day 1; assay type: functional
[31] = test system: Mus musculus; experiment: Long-term survivors among 7 mice infected with P388 leukemia, scored on day 60 at 240 mg/kg dose on day 1; assay type: functional; method in brief: as §4
[32] = test system: Mus musculus; experiment: Percent median survival time of mice injected with P388 leukemia, at a subcutaneous compound dose of 240 mg/kg; assay type: functional
[33] = test system: Mus musculus; experiment: Percent median survival time of mice injected with B16 melanoma, at a intraperitoneal compound dose of 80 mg/kg
[34] = test system: Mus musculus; experiment: Long-term survivors among 6 mice infected with P388 leukemia, scored on day 60 at 240 mg/kg dose; assay type: functional; method in brief: as §2
[35] = test system: Mus musculus; experiment: Percent median survival time of mice intraperitoneally injected with P388 leukemia was determined from tested at 240 mg/kg at day1 dose to that of control; assay type: functional; conditions: route intraperitoneal; method in brief: as §3
[36] = test system: Mus musculus; experiment: Long-term survivors among 6 mice infected with P388 leukemia, scored on day 60 at 160 mg/kg dose; assay type: functional; method in brief: as §2

Cc1c2ccnc(C(=O)NCCN(C)C)c2cc2c3cc(OCCCCC(=O)O)ccc3n(C)c12
IC50 [1]: 3470 nM | IC50 [2]: 4230 nM | LTS [3]: 0 | LTS [4]: 0 | LTS [5]: 0 | T/C [6]: 107% | T/C [7]: 108% | T/C [8]: 146%

Cc1c2ccnc(C(=O)NCCN(C)C)c2cc2c3cc(OC(=O)CCCCC(=O)O)ccc3n(C)c12
IC50 [1]: 5 nM | IC50 [2]: 20.8 nM | LTS [9]: 16 | T/C [10]: >607% | LTS [11]: 4 | T/C [12]: >352% | T/C [13]: >607%

Cc1c2c(C(=O)NCCN(C)C)nccc2c(C)c2c1c1cc(OC(=O)CCCC(=O)O)ccc1n2C
IC50 [1]: 1.4 nM | IC50 [2]: 34 nM | LTS [14]: 11 | LTS [15]: 11 | T/C [16]: >640% | T/C [17]: >640% | LTS [18]: 0 | T/C [19]: 202%

Cc1c2ccnc(C(=O)NCCN(C)C)c2cc2c3cc(OC(=O)CC(C)(C)CC(=O)O)ccc3n(C)c12
IC50 [1]: 3.7 nM | IC50 [2]: 2.7 nM | LTS [20]: 4 | T/C [21]: 404% | LTS [22]: 5 | T/C [23]: >600% | T/C [24]: >466%

Cc1c(OC(=O)CCCCC(=O)O)ccc2c1c1cc3c(C(=O)NCCN(C)C)nccc3c(C)c1n2C
IC50 [1]: 6.4 nM | IC50 [2]: 24.7 nM | LTS [25]: 0 | LTS [26]: 0 | T/C [27]: >600% | T/C [28]: 300% | T/C [29]: 127%

Cc1c2ccnc(C(=O)NCCN(C)C)c2cc2c3cc(OC(=O)NCCCC(=O)O)ccc3n(C)c12
IC50 [1]: 45.7 nM | IC50 [2]: 522 nM | LTS [30]: 0 | LTS [31]: 0 | T/C [21]: 109% | T/C [32]: 111% | T/C [33]: 139%

Cc1c2ccnc(C(=O)NCCN(C)C)c2cc2c3cc(OCC(O)CO)ccc3n(C)c12 (stereo unspecified)
IC50 [1]: 954 nM | IC50 [2]: 500 nM | LTS [34]: 0 | T/C [7]: 114% | T/C [35]: 127% | LTS [36]: 0 | T/C [8]: 129%

From ChEMBL document CHEMBL1132144, “Synthesis of 9-O-substituted derivatives of 9-hydroxy-5, 6-dimethyl-6H-pyrido[4,3-b]carbazole-1-carboxylic acid (2-(dimethylamino)ethyl)amide and their 10- and 11-methyl analogues with improved antitumor activity” (J Med Chem, 1999)
